# Screens from PubChem BioAssay.
# Shown are actives, neighbours in structure and some others; about 2.2% of the full set was active somewhere.
# M18AAP inhibitor – PfM18AAP inhibitors, malaria aminopeptidase, primary screen, biochemical, QFRET, recombinant enzyme. M18 aspartyl aminopeptidase (Plasmodium falciparum 3D7). H-Glu-NHMec fluorogenic cleavage. inhibition, % at 7.35 µM. actives 1.2% (n = 290,000);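 active = inhibition above the campaign mean inhibition over all tested compounds plus 3 SD, cut at about 28% in these data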;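 note: 0% = plate median of test compound wells and 100% = 2 mM ZnCl2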
# PfGluPho inh – PfG6PD enzyme inhibitors, primary screen, biochemical, fluorescence intensity, uHTS; AID 504690, 2011; inhibition, % at 20 µM; PfGluPho enzyme, NADPH resazurin-diaphorase fluorescence; glucose-6-phosphate dehydrogenase-6-phosphogluconolactonase (Plasmodium falciparum 3D7); actives 0.78% (n = 350,000);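 active = inhibition reaching at least a set limit at 20 µM in the primary screen, cut at about 59% in these data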;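 note: 0% = DMSO wells with substrate and 100% = DMSO wells lacking glucose-6-phosphate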
# HKDC1 inhibitor – HKDC1 hexokinase inhibitors, primary screen, biochemical, fluorescence, uHTS. actives 0.16% (n = 340,000). recombinant HKDC1, G6PDH/diaphorase resazurin coupled fluorescence. inhibition, % at 20 µM. Q2TB90;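 active = inhibition above about 35% when tested at 20 µM, limit read from the data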;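 note: plate controls were DMSO wells with enzyme for no effect and DMSO wells lacking enzyme for full effect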
#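 Material – in-house recombinant HK5 (HKDC1) enzyme · Quantity – HKDC1 at 5 µg/mL · Buffer or medium – pH 8.0 Tris buffer with 10 mM MgCl2 · Reagent – glucose with 1 mM ATP · Dosing – single 20 µM dose · Times – reaction time 90 min, room temperature, protected from light · Technique – resorufin fluorescence at 613 nm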
# Neddylation inh – inhibitors of cullin neddylation, primary screen, biochemical, TR-FRET, uHTS, NAE and Ubc12. NEDD8-conjugating enzyme Ubc12 (Homo sapiens) + NEDD8-activating enzyme E1 regulatory …. inhibition, % at 25 µM. actives 0.58% (n = 360,000); in the data active = inhibition above about 36%
# Target sequence (P61081 whole entry, looked up): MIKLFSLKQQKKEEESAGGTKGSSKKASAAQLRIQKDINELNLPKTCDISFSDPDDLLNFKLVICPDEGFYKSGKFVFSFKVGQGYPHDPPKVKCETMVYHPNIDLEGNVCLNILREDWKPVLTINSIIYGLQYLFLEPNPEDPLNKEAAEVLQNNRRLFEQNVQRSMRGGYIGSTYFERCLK
# Target sequence (Q13564 whole entry, looked up): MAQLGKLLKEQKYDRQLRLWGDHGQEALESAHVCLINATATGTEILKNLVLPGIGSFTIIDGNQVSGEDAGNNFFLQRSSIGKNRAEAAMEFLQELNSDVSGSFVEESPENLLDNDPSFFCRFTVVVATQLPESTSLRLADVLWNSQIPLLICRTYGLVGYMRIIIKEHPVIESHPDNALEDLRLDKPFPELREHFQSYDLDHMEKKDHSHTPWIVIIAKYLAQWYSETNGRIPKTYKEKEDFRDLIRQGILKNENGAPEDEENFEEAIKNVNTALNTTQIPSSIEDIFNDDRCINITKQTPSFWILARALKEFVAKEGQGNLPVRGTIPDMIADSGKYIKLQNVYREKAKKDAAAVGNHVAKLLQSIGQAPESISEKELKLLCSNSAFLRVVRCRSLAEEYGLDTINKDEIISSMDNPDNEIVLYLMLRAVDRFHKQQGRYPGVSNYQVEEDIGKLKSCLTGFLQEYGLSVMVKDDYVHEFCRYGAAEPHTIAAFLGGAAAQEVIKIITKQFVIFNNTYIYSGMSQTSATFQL
# Neddyl conf – blockade of NEDD8 conjugation to cullin – biochemical, TR-FRET, single concentration, confirmation | shares compounds with Neddylation inh | TR-FRET cullin neddylation biochemical assay | calls only at 25 µM | actives 13% (n = 1,800) | AID 652217, 2013; in the data active = inhibition above about 40%;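 note: neddylation substrate is the cullin 1 ring ligase complex with SKP2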
# Numbers without * were called inactive; i = inactive; / = no result shown; + = active, no number.
SMILES,M18AAP inhibitor,PfGluPho inh,HKDC1 inhibitor,Neddylation inh,Neddyl conf
O=C(CSc1nnc(CNC(=O)c2ccc(F)cc2)o1)Nc1nccs1,29.9*,-31.4,11.4,-3.2,/
O=C(O)CNS(=O)(=O)c1ccc2[nH]c(=O)c(=O)[nH]c2c1,-0.9,3.5,-0.7,40.2*,i
O=S(=O)(c1ccc(NC(=S)NCc2ccc(F)cc2)cc1)N1CCOCC1,-0.8,5.2,3.7,-0.7,/
N#CC1=C2SCC(O)(c3ccccc3)N2C(=O)CC1c1cccs1 (stereo not given),20.4,-7.8,-3.9,-18.2,/
O=C1CSC(=S)N1c1ccccc1,/,13.8,-2.0,-5.8,/
C[C@@]12CCC[C@@](C)(C(=O)O)C1CC[C@@]13C[C@@H](NCc4ccccc4)[C@@](C)(CCC12)C3 (stereo not given in full),/,-8.4,-3.4,-18.0,/
COC(=O)c1cc(COc2ccc3ccc(=O)oc3c2)c(C)o1,-5.6,-5.0,-2.2,56.4*,+
CCCc1cc(NCc2ccccn2)n2c(nc3ccccc32)c1C#N,4.9,11.6,12.4,/,/
C=CCNc1nc(C)c(CNc2c(C)cc(C)cc2C)nc1C#N,7.2,-14.2,6.4,-5.7,/
CCc1nnc(N/N=C/c2cccs2)n1N,52.8*,44.6,-1.7,-6.0,/
Cc1cccc(N(C(=O)c2snc(C(N)=O)c2N)C(C(=O)NCC2CCCO2)c2cccs2)c1 (stereo not given),-6.5,-1.9,-10.5,44.5*,i
COc1ccc(CC(=O)NCc2n[nH]c(=S)n2-c2cccc(Cl)c2)cc1,19.8,29.6,-8.6,-0.4,/
O=C1c2ccc(-c3ccc4c(c3)C(=O)N(CCCO)C4=O)cc2C(=O)N1CCCO,1.6,11.6,3.1,53.8*,i
CCOC(=O)c1csc(NC(=O)CN2CCOCC2)n1,1.3,-2.9,9.6,-0.2,/
COc1cccc(/C=C/C(=O)N2CCN(S(=O)(=O)c3ccccc3)CC2)c1,/,15.0,/,41.2*,i
CCCN=C1N(CC)C[C@@H]2[C@@H]3C(=O)N(C)C(=O)[C@@H]3[C@](C)(C(=O)OC)N12,/,-13.0,5.4,-2.7,/
O=C(NNC(=O)c1ccc(NC(=O)c2ccccc2)cc1)Nc1ccccc1,13.8,-13.2,-3.1,-36.2,/
Cc1nnc2ccc(N3CCCCC3)nn12,-3.6,-7.9,-1.0,-10.8,/
Cc1ccc(C(=O)N/N=C/c2ccc(N3CCOCC3)cc2)c(C)c1,-1.0,-9.7,-8.0,40.6*,i
NNC(=O)c1oc2nc(-c3ccc(Cl)cc3)cc(-c3ccccc3)c2c1N,6.7,-5.8,-0.4,42.7*,i
CCCc1cc(=O)oc2c(C)c(OCC(=O)N3CCC[C@@H]3C(=O)O)ccc12,6.0,-12.4,-4.3,45.7*,i
O=C(Cc1cccc2ccccc12)NN1C(=O)CSC1=S,19.9,-15.5,-6.4,-5.4,/
Cc1ccc(Nc2ccc(C(=O)NCCc3ccccc3)cn2)cc1,2.5,11.4,-3.2,40.9*,i
C/C(=N\NC(=O)c1cccc(S(=O)(=O)Nc2cccc(Cl)c2)c1)c1cccs1,-2.7,-15.6,3.3,43.8*,i
CCOC(=O)CNC(=O)CSc1nc(-c2ccccc2)ns1,28.3*,30.8,-5.4,-1.6,/
SMILES,M18AAP inhibitor,PfGluPho inh,HKDC1 inhibitor,Neddylation inh,Neddyl conf
CN(C)CCN(Cc1ccccc1)C(=O)C1CCN(c2ncnc3c2nc2n3CCCCC2)CC1,2.6,-6.9,2.3,42.9*,i
CCN(CC)CCN(C(=O)c1cc2c(ccc3ccccc32)oc1=O)c1nc2cc3c(cc2s1)OCCO3,7.0,3.4,9.0,56.4*,i
Cc1cccc(NC(=O)CSc2cn[nH]n2)c1,13.0,28.8,-3.6,-7.7,/
Cc1cc(C(C)(C)C)c(O)c(C(C)(C)C)c1,0.7,8.0,-2.9,-4.3,/
Cc1cccc(C)c1-n1nnnc1-c1nc2ccccc2[nH]c1=O,/,/,/,33.4,/
CN(C)c1ccc(/C=N\Nc2ccccn2)cc1,-4.5,22.0,-4.9,23.3,/
